Activity calls are given as the source filed them. The rule behind the calls is not given here.
Columns and labels:
[1] = test system: L6; experiment: Induction of glucose consumption in differentiated rat L6 cells at 20 uM incubated for 12 hrs in presence of 0.5% bovine serum albumin and low-glucose by glucose oxidase method; type: functional, cell-based
Procedure, shortened: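 L6 myoblasts were grown in high-glucose DMEM with 10% FBS and then differentiated into myotubes in 2% FBS for 4−6 days. The myotubes were treated for 12 h in low-glucose (1000 mg/L) DMEM with 0.5% BSA. Medium glucose was measured by glucose oxidase. Consumption was calculated as the glucose in cell-free blank wells minus the glucose in wells with cells.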

[2] = target: AMPK alpha2/beta1/gamma1 (Homo sapiens, UniProt P54619+P54646+Q9Y478); experiment: Activation of recombinant AMPKalpha2beta1gamma1 (unknown origin) expressed in Escherichia coli BL21 in presence of CaMKKbeta (unknown origin) incubated for 45 mins in presence of substrate-1 peptide and ATP by HTRF assay
[3] = target: T1, AMPK alpha2/beta1/gamma1 (Homo sapiens) (UniProt P54646+P54619+Q9Y478); experiment: Activation of recombinant AMPKalpha2beta1gamma1 (unknown origin) expressed in Escherichia coli BL21 in presence of CaMKKbeta (unknown origin) incubated for 45 mins in presence of substrate-1 peptide and ATP by HTRF assay relative to untreated control
[4] = test system: L6; experiment: Induction of glucose consumption in differentiated rat L6 cells at 10 uM incubated for 12 hrs in presence of 0.5% bovine serum albumin and low-glucose by glucose oxidase method; type: functional, cell-based
Procedure, shortened: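 L6 myoblasts grown in high-glucose (4500 mg/L) DMEM with 10% FBS, then differentiated to myotubes in high-glucose DMEM with 2% FBS for 4−6 days. Compound added in 0.5% BSA low-glucose (1000 mg/L) DMEM for 12 h. Medium glucose read by glucose oxidase method. Consumption calculated as cell-free blank wells minus wells with cells.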

[5] = target: T1, AMPK alpha2/beta1/gamma1 (Homo sapiens); experiment: Activation of recombinant AMPKalpha2beta1gamma1 (unknown origin) expressed in Escherichia coli BL21 in presence of CaMKKbeta (unknown origin) at 10 uM incubated for 45 mins in presence of substrate-1 peptide and ATP by HTRF assay relative to untreated control

Sequence of AMPK alpha2/beta1/gamma1 (P54646 whole entry): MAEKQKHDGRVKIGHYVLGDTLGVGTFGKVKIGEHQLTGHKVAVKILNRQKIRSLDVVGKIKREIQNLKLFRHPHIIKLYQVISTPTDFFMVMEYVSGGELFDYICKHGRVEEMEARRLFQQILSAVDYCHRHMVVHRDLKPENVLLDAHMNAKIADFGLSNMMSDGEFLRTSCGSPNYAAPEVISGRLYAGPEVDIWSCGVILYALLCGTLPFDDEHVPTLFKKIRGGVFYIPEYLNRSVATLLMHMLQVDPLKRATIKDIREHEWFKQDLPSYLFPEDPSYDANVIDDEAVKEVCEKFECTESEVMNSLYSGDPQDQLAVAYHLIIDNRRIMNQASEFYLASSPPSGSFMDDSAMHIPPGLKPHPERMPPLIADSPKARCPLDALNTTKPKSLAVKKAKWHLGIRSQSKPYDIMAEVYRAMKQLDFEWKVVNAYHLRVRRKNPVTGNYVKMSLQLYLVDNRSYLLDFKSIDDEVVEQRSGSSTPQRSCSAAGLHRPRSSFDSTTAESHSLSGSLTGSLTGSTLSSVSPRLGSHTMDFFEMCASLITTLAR
Sequence of AMPK alpha2/beta1/gamma1 (P54619 whole entry): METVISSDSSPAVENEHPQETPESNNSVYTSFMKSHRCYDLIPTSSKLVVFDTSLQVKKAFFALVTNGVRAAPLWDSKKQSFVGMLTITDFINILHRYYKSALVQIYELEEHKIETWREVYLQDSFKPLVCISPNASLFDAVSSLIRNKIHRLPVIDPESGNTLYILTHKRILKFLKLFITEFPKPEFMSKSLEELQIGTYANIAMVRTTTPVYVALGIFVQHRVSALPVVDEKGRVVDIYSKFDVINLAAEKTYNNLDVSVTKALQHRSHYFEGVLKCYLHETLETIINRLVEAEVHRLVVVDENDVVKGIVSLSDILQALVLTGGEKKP
Sequence of AMPK alpha2/beta1/gamma1 (Q9Y478 whole entry): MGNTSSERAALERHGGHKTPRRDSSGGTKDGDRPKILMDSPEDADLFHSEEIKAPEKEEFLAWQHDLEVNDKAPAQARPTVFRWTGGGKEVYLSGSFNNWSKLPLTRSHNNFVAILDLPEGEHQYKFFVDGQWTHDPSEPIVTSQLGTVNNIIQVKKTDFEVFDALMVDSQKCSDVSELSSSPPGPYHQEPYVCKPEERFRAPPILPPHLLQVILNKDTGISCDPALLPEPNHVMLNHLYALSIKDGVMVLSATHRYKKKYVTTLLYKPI
T1 sequence (P54619 whole entry partner): as the sequence (P54619 whole entry) above
T1 sequence (P54646 whole entry): as the sequence (P54646 whole entry) above
T1 sequence (Q9Y478 2-270 partner limits assumed): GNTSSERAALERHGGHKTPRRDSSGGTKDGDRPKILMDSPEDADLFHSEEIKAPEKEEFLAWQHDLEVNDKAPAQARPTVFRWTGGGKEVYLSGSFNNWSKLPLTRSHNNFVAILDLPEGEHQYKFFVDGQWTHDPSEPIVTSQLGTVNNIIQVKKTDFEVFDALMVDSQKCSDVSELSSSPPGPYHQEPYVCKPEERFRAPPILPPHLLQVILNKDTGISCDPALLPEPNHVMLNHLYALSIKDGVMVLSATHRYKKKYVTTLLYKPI

Which Activity [1] does the source give for `CC(C)=CCC[C@](C)(O[C@@H]1O[C@H](CO[C@@H]2OC[C@H](O)[C@H](O)[C@H]2O)[C@@H](O)[C@H](O)[C@H]1O)[C@H]1CC[C@]2(C)[C@@H]1[C@H](O)C[C@@H]1[C@@]3(C)CC[C@H](O[C@@H]4O[C@H](CO)[C@@H](O)[C@H](O)[C@H]4O[C@@H]4O[C@H](COC(=O)CC(=O)O)[C@@H](O)[C@H](O)[C@H]4O)C(C)(C)[C@@H]3CC[C@]12C` here?
Its Activity is “Active”.

How did the EC50 [2] turn out when `CC(C)=CCC[C@](C)(O[C@@H]1O[C@H](CO[C@@H]2O[C@H](CO)[C@@H](O)[C@H](O)[C@H]2O)[C@@H](O)[C@H](O)[C@H]1O)[C@H]1CC[C@]2(C)[C@@H]1[C@H](O)C[C@@H]1[C@@]3(C)CC[C@H](O[C@@H]4O[C@H](CO)[C@@H](O)[C@H](O)[C@H]4O[C@@H]4O[C@H](CO)[C@@H](O)[C@H](O)[C@H]4O)C(C)(C)[C@@H]3CC[C@]12C` [GINSENOSIDE RB1] was run?
The EC50 was 0.0168 to 2.8 µM.

Which results are given for `CC(C)=CCC[C@](C)(O[C@@H]1O[C@H](CO)[C@@H](O)[C@H](O)[C@H]1O)[C@H]1CC[C@]2(C)[C@@H]1[C@H](O)C[C@@H]1[C@@]3(C)CC[C@H](O[C@@H]4O[C@H](CO)[C@@H](O)[C@H](O)[C@H]4O[C@@H]4O[C@H](CO)[C@@H](OC(=O)CC(=O)O)[C@H](O)[C@H]4O)C(C)(C)[C@@H]3CC[C@]12C`?
fold change (FC) [3]: 1.7 to 4.7; EC50 [2]: 0.0168 to 2.8 µM

Which fold change (FC) [3] does the source give for `CC(C)=CCC[C@](C)(O[C@@H]1O[C@H](CO)[C@@H](O)[C@H](O)[C@H]1O)[C@H]1CC[C@]2(C)[C@@H]1[C@H](O)C[C@@H]1[C@@]3(C)CC[C@H](O[C@@H]4O[C@H](CO)[C@@H](O)[C@H](O)[C@H]4O[C@@H]4O[C@H](COC(=O)CC(=O)O)[C@@H](O)[C@H](O)[C@H]4O)C(C)(C)[C@@H]3CC[C@]12C` here?
The fold change (FC) was 1.7 to 4.7.

What about the EC50 [2] of the same compound?
The EC50 was 0.0168 to 2.8 µM.

With `CC(C)=CCC[C@](C)(O[C@@H]1O[C@H](CO[C@@H]2O[C@H](CO)[C@@H](O)[C@H](O)[C@H]2O)[C@@H](O)[C@H](O)[C@H]1O)[C@H]1CC[C@]2(C)[C@@H]1[C@H](O)C[C@@H]1[C@@]3(C)CC[C@H](O[C@@H]4O[C@H](CO)[C@@H](O)[C@H](O)[C@H]4O[C@@H]4O[C@H](COC(=O)CC(=O)O)[C@@H](O)[C@H](O)[C@H]4O)C(C)(C)[C@@H]3CC[C@]12C` as the compound, how does the fold change (FC) [3] read?
Its fold change (FC) is 1.7 to 4.7.

And the EC50 [2]?
Its EC50 is 0.0168 to 2.8 µM.

Which EC50 [2] does the source give for `CC(C)=CCC[C@](C)(O[C@@H]1O[C@H](CO)[C@@H](O)[C@H](O)[C@H]1O)[C@H]1CC[C@]2(C)[C@@H]1[C@H](O)C[C@@H]1[C@@]3(C)CC[C@H](O[C@@H]4O[C@H](CO)[C@@H](O)[C@H](O)[C@H]4O[C@@H]4O[C@H](CO)[C@@H](O)[C@H](O)[C@H]4O)C(C)(C)[C@@H]3CC[C@]12C` [GINSENOSIDE RD] here?
The EC50 was 0.0168 to 2.8 µM.

Which results are given for `CC(C)=CCC[C@](C)(O[C@@H]1O[C@H](CO[C@@H]2OC[C@H](O)[C@H](O)[C@H]2O)[C@@H](O)[C@H](O)[C@H]1O)[C@H]1CC[C@]2(C)[C@@H]1[C@H](O)C[C@@H]1[C@@]3(C)CC[C@H](O[C@@H]4O[C@H](CO)[C@@H](O)[C@H](O)[C@H]4O[C@@H]4O[C@H](CO)[C@@H](O)[C@H](O)[C@H]4O)C(C)(C)[C@@H]3CC[C@]12C` [GINSENOSIDE RB2]?
Activity [4]: Active; fold change (FC) [3]: 4.7; EC50 [2]: 0.0168 µM; Activity [1]: Active

For `COc1ccc2cc3[n+](cc2c1OC)CCc1cc2c(cc1-3)OCO2`, which Activity [5] is on record?
The Activity was “Active”.

`CC(C)=CCC[C@](C)(O[C@@H]1O[C@H](CO[C@@H]2O[C@@H](CO)[C@H](O)[C@H]2O)[C@@H](O)[C@H](O)[C@H]1O)[C@H]1CC[C@]2(C)[C@@H]1[C@H](O)C[C@@H]1[C@@]3(C)CC[C@H](O[C@@H]4O[C@H](CO)[C@@H](O)[C@H](O)[C@H]4O[C@@H]4O[C@H](COC(=O)CC(=O)O)[C@@H](O)[C@H](O)[C@H]4O)C(C)(C)[C@@H]3CC[C@]12C` was tested. Which fold change (FC) [3] did it give?
The fold change (FC) was 1.7 to 4.7.

What about the EC50 [2] of the same compound?
The EC50 was 0.0168 to 2.8 µM.

How did the Activity [1] turn out when `CC(C)=CCC[C@](C)(O[C@@H]1O[C@H](CO)[C@@H](O)[C@H](O)[C@H]1O)[C@H]1CC[C@]2(C)[C@@H]1[C@H](O)C[C@@H]1[C@@]3(C)CC[C@H](O)C(C)(C)[C@@H]3[C@@H](O[C@@H]3O[C@H](COC(=O)CC(=O)O)[C@@H](O)[C@H](O)[C@H]3O[C@@H]3O[C@@H](C)[C@H](O)[C@@H](O)[C@H]3O)C[C@]12C` was run?
Its Activity is “Active”.

Which results are given for `CC(C)=CCC[C@](C)(O[C@@H]1O[C@H](CO[C@@H]2O[C@H](CO)[C@@H](OC(=O)CC(=O)O)[C@H](O)[C@H]2O)[C@@H](O)[C@H](O)[C@H]1O)[C@H]1CC[C@]2(C)[C@@H]1[C@H](O)C[C@@H]1[C@@]3(C)CC[C@H](O[C@@H]4O[C@H](CO)[C@@H](O)[C@H](O)[C@H]4O[C@@H]4O[C@H](CO)[C@@H](O)[C@H](O)[C@H]4O)C(C)(C)[C@@H]3CC[C@]12C`?
fold change (FC) [3]: 1.7 to 4.7; EC50 [2]: 0.0168 to 2.8 µM

`CC(C)=CCC[C@](C)(O[C@@H]1O[C@H](CO[C@@H]2OC[C@H](O)[C@H](O)[C@H]2O)[C@@H](O)[C@H](O)[C@H]1O)[C@H]1CC[C@]2(C)[C@@H]1[C@H](O)C[C@@H]1[C@@]3(C)CC[C@H](O[C@@H]4O[C@H](CO)[C@@H](O)[C@H](O)[C@H]4O[C@@H]4O[C@H](CO)[C@@H](OC(=O)CC(=O)O)[C@H](O)[C@H]4O)C(C)(C)[C@@H]3CC[C@]12C` was tested. Which fold change (FC) [3] did it give?
Its fold change (FC) is 1.7 to 4.7.

And the EC50 [2]?
The EC50 was 0.0168 to 2.8 µM.
